How the values were obtained:
Cytochrome P450 2C9 = Cytochrome P450 2C9 (Homo sapiens, UniProt P11712); assay: Activity of human CYP2C9 expressed in microsomes isolated from baculovirus infected insect cell assessed as enzyme-mediated compound formation treated with [14C]-rivoglitazone at 20 uM after 2 hrs by radio-HPLC/LC-MS/MS analysis in presence of NADPH-generating system; type: ADME
Method in brief: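 Baculovirus-insect-cell microsomes expressing the human CYP (1 mg/ml protein) were incubated with [14C]rivoglitazone (20 μM) in 50 mM potassium phosphate (pH 7.4) or 100 mM Tris-HCl (pH 7.5) with an NADPH-generating system (2 mM NADP+, 20 mM glucose 6-phosphate, 2 units/ml G6PDH, 10 mM MgCl2) for 2 h at 37°C. Insect-cell control supersomes served as the control. Reactions were stopped with acetonitrile, and the concentrated supernatants were analysed by radio-HPLC, LC-MS and LC-MS/MS.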

Cytochrome P450 2D6 = Cytochrome P450 2D6 (Homo sapiens, UniProt P10635); assay: Activity of human CYP2D6 expressed in microsomes isolated from baculovirus infected insect cell assessed as enzyme-mediated 2-hydroxy-3-(4-((6-methoxy-1-methyl-1H-benzo[d]imidazol-2-yl)methoxy)phenyl)propanamide formation at 20 uM after 2 hrs by radio-HPLC/LC-MS/MS analysis in presence of NADPH-generating system and NADPH-generating system/SAM; type: ADME
Cytochrome P450 2C8 [1] = target: T1, Cytochrome P450 2C8 (Homo sapiens, UniProt P10632); assay: (§1) Activity of human CYP2C8 expressed in microsomes isolated from baculovirus infected insect cell assessed as enzyme-mediated 5-(4-((6-hydroxy-1-methyl-1H-benzo[d]imidazol-2-yl)methoxy)benzyl)thiazolidine-2,4-dione formation at 20 uM after 2 hrs by radio-HPLC/LC-MS/MS analysis in presence of NADPH-generating system and NADPH-generating system/SAM; type: ADME
T1 sequence (P10632 whole entry): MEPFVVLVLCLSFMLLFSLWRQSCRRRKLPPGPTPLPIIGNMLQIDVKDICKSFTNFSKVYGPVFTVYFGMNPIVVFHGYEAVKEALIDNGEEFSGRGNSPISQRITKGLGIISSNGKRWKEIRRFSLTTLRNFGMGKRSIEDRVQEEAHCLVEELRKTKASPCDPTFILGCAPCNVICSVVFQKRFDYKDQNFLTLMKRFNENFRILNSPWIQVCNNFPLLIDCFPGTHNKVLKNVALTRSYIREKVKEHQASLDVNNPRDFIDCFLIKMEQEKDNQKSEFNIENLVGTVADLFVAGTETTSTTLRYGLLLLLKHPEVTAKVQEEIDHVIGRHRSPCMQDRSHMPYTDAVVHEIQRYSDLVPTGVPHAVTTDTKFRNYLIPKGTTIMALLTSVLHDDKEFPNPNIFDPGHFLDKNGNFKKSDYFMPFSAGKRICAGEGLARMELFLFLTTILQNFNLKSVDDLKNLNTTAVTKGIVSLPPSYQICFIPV
Method in brief: (§2)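 Baculovirus/insect-cell microsomes expressing single human CYPs, 1 mg/ml protein, with 50 mM potassium phosphate (pH 7.4) or 100 mM Tris-HCl (pH 7.5). NADPH-generating system: 2 mM NADP⁺, 20 mM glucose 6-phosphate, 2 units/ml G6PDH, 10 mM MgCl₂. [¹⁴C]rivoglitazone at 20 μM, 2 h at 37°C with shaking. Control used insect-cell control supersomes. Stopped with acetonitrile; supernatant concentrated under nitrogen; metabolites analysed by radio-HPLC, LC-MS and LC-MS/MS.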

[2] = Drug metabolism in monkey hepatocytes assessed as formation of (2S,3S,4S,5R,6R)-3,4,5-trihydroxy-6-(5-(4-((6-methoxy-1-methyl-1H-benzo[d]imidazol-2-yl)methoxy)benzyl)-2,4-dioxothiazolidin-3-yl)tetrahydro-2H-pyran-2-carboxylic acid at 30 uM after 3 hrs by radio-HPLC/LC-MS/MS analysis in presence of UDPGA and UDPGA/SAM; settings: cynomolgus monkey
Cytochrome P450 2C8 [3] = target: T1, Cytochrome P450 2C8; assay: as §1, with “5-(4-((6-methoxy-1H-benzo[d]imidazol-2-yl)methoxy)benzyl)thiazolidine-2,4-dione” for “5-(4-((6-hydroxy-1-methyl-1H-benzo[d]imidazol-2-yl)methoxy)benzyl)thiazolidine-2,4-dione”; type: ADME; method in brief: as §2
[4] = target: T2, UDP-glucuronosyltransferase 1A3 (Homo sapiens, UniProt P35503); assay: Activity of human UGT1A3 expressed in microsomes isolated from baculovirus infected insect cell assessed as enzyme-mediated 2-amino-3-((1-carboxy-2-(4-((6-methoxy-1-methyl-1H-benzo[d]imidazol-2-yl)methoxy)phenyl)ethyl)disulfanyl)propanoic acid formation at 20 uM after 4 hrs by radio-HPLC/LC-MS/MS analysis in presence of UDPGA and UDPGA/SAM; type: ADME
T2 sequence (P35503 whole entry): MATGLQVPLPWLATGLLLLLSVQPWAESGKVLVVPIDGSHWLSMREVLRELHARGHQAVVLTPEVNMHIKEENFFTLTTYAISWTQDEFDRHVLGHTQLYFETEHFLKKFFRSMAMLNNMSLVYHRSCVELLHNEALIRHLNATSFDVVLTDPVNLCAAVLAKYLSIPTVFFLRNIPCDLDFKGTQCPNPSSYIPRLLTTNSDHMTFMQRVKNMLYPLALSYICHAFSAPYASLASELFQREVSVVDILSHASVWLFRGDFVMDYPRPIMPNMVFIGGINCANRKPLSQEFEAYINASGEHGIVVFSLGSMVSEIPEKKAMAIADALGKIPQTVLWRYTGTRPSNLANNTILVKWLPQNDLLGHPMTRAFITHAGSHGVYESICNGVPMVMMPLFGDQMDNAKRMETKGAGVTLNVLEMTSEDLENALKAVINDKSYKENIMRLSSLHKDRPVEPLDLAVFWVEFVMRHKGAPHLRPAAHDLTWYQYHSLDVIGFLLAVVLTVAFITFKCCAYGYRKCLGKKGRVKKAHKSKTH
Method in brief: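 Alamethicin (50 μg/mg protein, 15 min on ice) pretreated expressed human UGT microsomes (1 mg/ml protein) from baculovirus-infected insect cells. Incubation with [¹⁴C]rivoglitazone (20 μM) in 100 mM Tris-HCl (pH 7.5) with 10 mM MgCl₂, started by 5 mM UDPGA, 4 h at 37°C with shaking. UGT insect-cell control supersomes were run alongside. Acetonitrile stop, concentrated supernatant analysed by radio-HPLC, LC-MS and LC-MS/MS.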

Liver microsome = assay: Drug metabolism in human liver microsomes assessed as formation of 2-mercapto-3-(4-((6-methoxy-1-methyl-1H-benzo[d]imidazol-2-yl)methoxy)phenyl)propanoic acid at 20 uM after 2 to 4 hrs by radio-HPLC/LC-MS/MS analysis in presence of UDPGA, UDPGA/SAM and NADPH-generating system; type: ADME

Sequence of Cytochrome P450 2C9 (P11712 whole entry): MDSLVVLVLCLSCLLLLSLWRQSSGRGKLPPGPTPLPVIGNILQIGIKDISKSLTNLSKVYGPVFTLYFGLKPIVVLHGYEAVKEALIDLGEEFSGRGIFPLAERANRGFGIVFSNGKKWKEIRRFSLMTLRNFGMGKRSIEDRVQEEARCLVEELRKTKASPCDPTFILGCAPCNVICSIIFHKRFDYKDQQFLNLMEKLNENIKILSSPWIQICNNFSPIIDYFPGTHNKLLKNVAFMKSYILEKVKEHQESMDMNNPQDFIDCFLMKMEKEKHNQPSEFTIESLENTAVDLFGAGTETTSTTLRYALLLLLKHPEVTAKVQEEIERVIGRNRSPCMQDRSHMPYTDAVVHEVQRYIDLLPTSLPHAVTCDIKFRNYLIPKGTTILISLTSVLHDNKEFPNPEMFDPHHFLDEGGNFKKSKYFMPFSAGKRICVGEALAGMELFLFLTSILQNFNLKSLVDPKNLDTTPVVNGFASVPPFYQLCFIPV
Sequence of Cytochrome P450 2D6 (P10635 whole entry): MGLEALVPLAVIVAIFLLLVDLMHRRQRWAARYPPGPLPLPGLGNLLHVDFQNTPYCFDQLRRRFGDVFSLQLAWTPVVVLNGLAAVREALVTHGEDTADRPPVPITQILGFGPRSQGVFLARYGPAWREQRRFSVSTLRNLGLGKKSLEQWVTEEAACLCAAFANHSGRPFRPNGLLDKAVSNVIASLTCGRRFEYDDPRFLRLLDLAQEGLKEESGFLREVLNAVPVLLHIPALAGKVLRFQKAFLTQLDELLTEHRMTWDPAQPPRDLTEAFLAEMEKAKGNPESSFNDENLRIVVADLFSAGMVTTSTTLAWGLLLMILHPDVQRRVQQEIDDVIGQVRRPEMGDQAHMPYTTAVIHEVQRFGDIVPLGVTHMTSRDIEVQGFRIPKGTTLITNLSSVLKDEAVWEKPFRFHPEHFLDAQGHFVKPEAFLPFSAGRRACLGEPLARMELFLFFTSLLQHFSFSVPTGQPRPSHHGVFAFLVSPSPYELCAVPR

Row | Drug metabolism (Cytochrome P450 2C9) | Drug metabolism (Cytochrome P450 2D6) | Drug metabolism (Cytochrome P450 2C8 [1]) | Drug metabolism [2] | Drug metabolism (Cytochrome P450 2C8 [3]) | Drug metabolism [4] | Drug metabolism (Liver microsome) | Compound
1 | metabolite_detected |  |  |  |  |  |  | COc1ccc2nc(COc3ccc(CC(S)C(=O)O)cc3)n(C)c2c1 (configuration not stated)
2 |  | metabolite_detected | metabolite_detected | metabolite_detected | metabolite_detected | metabolite_not_detected | metabolite_detected | COc1ccc2nc(COc3ccc(C[14CH]4SC(=O)NC4=O)cc3)n(C)c2c1.Cl (racemic)
